Results as given in PubChem BioAssay.
Active and inactive are the calls of the source.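 The calls were made as follows, unless noted: active = viability loss from added drug above about 55%, and viability with drug at most 40%, in both replicates (limit read from the data, passing the limit was not always enough); inconclusive = both conditions met in only one replicate; inactive = neither replicate meets both conditions.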

Key:
[1] = Her2 expression decrease, cell viability multiplex – SKBR3 breast tumor cells, AlphaScreen, ATP viability, primary screen (AID 461;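 active = Her2 level under about 52% in both replicate screens, with viability over 70% of control, limit read from the data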;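 as to Her2 level: lower value means less Her2 protein in the cells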;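 as to viability: percent of carrier control wells set as 100% viability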); conditions: SKBR3 Her2 protein level, 18-24 h, measured here: SKBR3 viability, ATP luminescence, at 10 µM
[2] = molecular target: Receptor tyrosine-protein kinase erbB-2 (Homo sapiens) (UniProt P04626); assay: as above; conditions: 18-24 h, at 10 µM, stronger effect = lower value
[3] = reduced viability of SK-BR-3 breast cancer cells – cell-based, 24 h, human, pilot screen (AID 572;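 active = viability at or below 10% of carrier control in both of two separate runs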;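 also: compound exposure lasted between 18 and 24 h rather than exactly 24 h; 100% = carrier-treated control wells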); conditions: SK-BR-3 viability, CellTiter-Glo luminescence, at 10 µM, stronger effect = lower value
[4] = HUVEC growth inhibition – cell-based, human, primary screen (AID 575;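 active = viability at or below 30% in both replicate assays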;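 also: 100% = median of untreated cell wells with 0.1% DMSO on each plate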); conditions: HUVEC proliferation, CellTiter-Glo luminescence, 72 h; at 10 µM; stronger effect = lower value
Procedure, shortened: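 System: primary human umbilical vein endothelial cells; Quantity: 1250 endothelial cells in each well; Buffer or medium: supplemented EBM, 2% fetal bovine serum; Doses: one dose, 10 µM final, 0.1% DMSO; Incubation: 72 h compound incubation; Technique: ATP-based CellTiter-Glo luminescent read; Evaluation: percent of median DMSO-control luminescence; Controls: vehicle and MePR control wells.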

[5] = H69AR cell proliferation blockers – human, duplicate replicates, primary screen (AID 580;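 active = viability at or under a set limit in both replicates, limit being median viability minus 3 SD, cut at about 48% in these data, passing the limit was not always enough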;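 also: 100% = mean luminescence of untreated wells and 0% = no signal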); conditions: H69AR lung tumor cells viability, ATP luminescence, 72 h; at 10 µM; stronger effect = lower value
[6] = MRP1 drug-resistance reversers in H69AR cells – cell-based, doxorubicin co-treatment, pilot screen (AID 601); conditions: CellTiter-Glo, 72 h, at 10 µM; for differential viability (reversal): stronger effect = higher value
[7] = yeast transport mutant growth inhibition pilot in 384-well plates, post-Golgi transport modulator project (AID 636; in the data active = inhibition above about 31%); conditions: absorbance 615 nm, about 18 h, stronger effect = higher value
[8] = growth suppression of yeast trafficking mutant, preliminary HTS, modulators of trafficking downstream of Golgi apparatus project, 1536-format plate, OD 615 nm (AID 637; in the data active = inhibition above about 30%); conditions: yeast transport mutant growth, absorbance 615 nm, 18 h; stronger effect = higher value
[9] = H69AR cells + 2 uM doxorubicin, measured here: viability with 2 uM doxorubicin, stronger effect = lower value
[10] = H69AR cells, compound alone cytotoxicity

Receptor tyrosine-protein kinase erbB-2 (Homo sapiens), sequence (P04626 whole entry, looked up): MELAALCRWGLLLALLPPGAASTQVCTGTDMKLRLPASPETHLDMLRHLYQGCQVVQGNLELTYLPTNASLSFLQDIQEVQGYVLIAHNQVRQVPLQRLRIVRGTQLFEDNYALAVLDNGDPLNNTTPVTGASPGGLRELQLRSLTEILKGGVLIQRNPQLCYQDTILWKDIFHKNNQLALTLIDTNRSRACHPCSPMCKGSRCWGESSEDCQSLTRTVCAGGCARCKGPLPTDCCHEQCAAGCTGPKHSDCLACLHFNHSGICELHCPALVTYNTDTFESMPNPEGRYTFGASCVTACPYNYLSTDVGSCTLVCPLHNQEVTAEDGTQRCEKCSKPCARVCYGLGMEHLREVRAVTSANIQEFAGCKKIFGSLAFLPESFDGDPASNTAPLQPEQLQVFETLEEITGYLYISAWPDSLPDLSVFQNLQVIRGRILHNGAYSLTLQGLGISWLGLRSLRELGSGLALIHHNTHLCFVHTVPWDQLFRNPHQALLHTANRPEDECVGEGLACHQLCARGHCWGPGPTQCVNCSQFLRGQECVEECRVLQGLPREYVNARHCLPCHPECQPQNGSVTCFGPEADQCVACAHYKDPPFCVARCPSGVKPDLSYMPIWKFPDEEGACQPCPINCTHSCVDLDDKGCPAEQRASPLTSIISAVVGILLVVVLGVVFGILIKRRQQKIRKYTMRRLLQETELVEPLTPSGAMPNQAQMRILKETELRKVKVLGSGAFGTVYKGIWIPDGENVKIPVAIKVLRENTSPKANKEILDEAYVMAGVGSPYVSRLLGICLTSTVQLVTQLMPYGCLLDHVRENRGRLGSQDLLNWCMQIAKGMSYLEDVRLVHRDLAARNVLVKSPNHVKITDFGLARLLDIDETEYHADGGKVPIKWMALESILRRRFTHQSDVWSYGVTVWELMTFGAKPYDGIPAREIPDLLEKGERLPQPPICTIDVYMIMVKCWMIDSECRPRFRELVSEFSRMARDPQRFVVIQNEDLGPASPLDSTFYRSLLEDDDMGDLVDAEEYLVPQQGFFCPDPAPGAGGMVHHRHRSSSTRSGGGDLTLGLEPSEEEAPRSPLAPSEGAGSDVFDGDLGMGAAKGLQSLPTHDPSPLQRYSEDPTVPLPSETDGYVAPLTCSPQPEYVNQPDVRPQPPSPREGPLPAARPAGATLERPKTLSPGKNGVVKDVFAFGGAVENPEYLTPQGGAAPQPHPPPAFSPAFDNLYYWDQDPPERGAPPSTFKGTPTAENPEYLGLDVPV

Row | SMILES | viability [1] | Her2 level [2] | viability [3] | viability [4] | viability [5] | differential viability (reversal) ([6]; H69AR cells + 2 uM doxorubicin) | viability [6, 9] | viability [6, 10] | inhibition [7] | inhibition [8]
1 | COC(=O)Cc1csc(N)n1 | 95% | 82.5% (inactive) | 95% (inactive) | 90.1% (inactive) | 93% (inactive) | 4.79% (inactive) | 88.2% | 93% | 0.92% (inactive) | -3.27% (inactive)
2 | Cc1cc2n(n1)C(c1ccccc1)Nc1ccccc1-2 (stereo not given) | 97% | 104% (inactive) | 97% (inactive) | 77.1% (inactive) | 90.7% (inactive) | 1.64% (inactive) | 89.1% | 90.7% | -6% (inactive) | -6.13% (inactive)
3 | CCOC(=O)c1ccc(N2C(=O)CC(NC3CCN(C(=O)c4ccc(F)cc4)CC3)C2=O)cc1 (stereo not given) | 102% | 126% (inactive) | 102% (inactive) | 103% (inactive) | 110% (inactive) | 14% (inactive) | 96% | 110% | 1.45% (inactive) | -5% (inactive)
4 | Cc1ccsc1C(C(=O)NC1CCCCC1)N(C(=O)Cc1cccs1)C1CC1 (stereo not given) | 97.5% | 125% (inactive) | 97.5% (inactive) | 89.2% (inactive) | 86.4% (inactive) | 9.3% (inactive) | 77.1% | 86.4% | -4.87% (inactive) | -4% (inactive)
5 | CCn1c(=O)c(=O)[nH]c2cc(C(=O)N3CCN(c4ccccc4F)CC3)ccc21 | 110% | 91.5% (inactive) | 110% (inactive) | 97.1% (inactive) | 98.9% (inactive) | 5.58% (inactive) | 93.3% | 98.9% | 0.14% (inactive) | -0.16% (inactive)
6 | CC(=O)Nc1c(C(=O)C2CC2)oc2ccccc12 | 102% | 124% (inactive) | 102% (inactive) | 96.9% (inactive) | 90.2% (inactive) | 7.75% (inactive) | 82.5% | 90.2% | -5.33% (inactive) | -5.4% (inactive)
7 | COc1ccc(C2CC(=O)C3=C(C2)Nc2ccccc2N(C(=O)C2CC2)C3c2cccnc2)cc1OC (stereo not given) | 99.5% | 96.5% (inactive) | 99.5% (inactive) | 89% (inactive) | 97.9% (inactive) | 1.81% (inactive) | 96.1% | 97.9% | -0.79% (inactive) | -1.67% (inactive)
8 | CCOC(=O)N1CCN(C(=O)c2ccc3c(SCC(=O)O)c4c(nc3c2)CCCC4)CC1 | 95.5% | 92.5% (inactive) | 95.5% (inactive) | 93.8% (inactive) | 100% (inactive) | 6.52% (inactive) | 93.9% | 100% | 0.13% (inactive) | 22.3% (inactive)
9 | COc1ccc(C)cc1S(=O)(=O)N(CC(=O)O)c1ccccc1 | 118% | 114% (inactive) | 118% (inactive) | 106% (inactive) | 86.1% (inactive) | -11.2% (inactive) | 97.2% | 86.1% | -2.84% (inactive) | 4.75% (inactive)
10 | O=C(COc1ccc(Cl)cc1)NCc1nnc(SCC(=O)Nc2ccc3c(c2)OCCO3)o1 | 102% | 122% (inactive) | 102% (inactive) | 112% (inactive) | 97.3% (inactive) | -3.68% (inactive) | 101% | 97.3% | 2.82% (inactive) | -11.7% (inactive)
11 | C=CCSC1=C(C#N)C(c2ccccc2)CC(=O)N1 (stereo not given) | 106% | 93.5% (inactive) | 106% (inactive) | 114% (inactive) | 104% (inactive) | 6.72% (inactive) | 97.4% | 104% | -1.87% (inactive) | -4.35% (inactive)
12 | CC(C)N(C(=O)CSc1nnc(-c2cc3ccccc3cc2O)n1Cc1ccco1)C(C)C | 90.5% | 76% (inactive) | 90.5% (inactive) | 66.4% (inactive) | 83.4% (inactive) | 1.54% (inactive) | 81.9% | 83.4% | -5.81% (inactive) | -0.66% (inactive)
13 | CCOC(=O)NC1(NCc2ccccc2)Oc2ccccc2O1 | 92.5% | 101% (inactive) | 92.5% (inactive) | 58.5% (inactive) | 36.8% (active) | -25% (inactive) | 61.7% | 36.8% | 6.23% (inactive) | -8.69% (inactive)
14 | CCOC(=O)c1ccc(NC2OC(=O)c3ccccc32)cc1 (stereo not given) | 106% | 93% (inactive) | 106% (inactive) | 77.4% (inactive) | 91.9% (inactive) | -3.92% (inactive) | 95.8% | 91.9% | -6.89% (inactive) | 6.17% (inactive)
15 | COc1ccc(OC)c(C2/C(=C(\O)c3ccc4c(c3)OCCO4)C(=O)C(=O)N2CCCN(C)C)c1 (stereo not given) | 102% | 76.5% (inactive) | 102% (inactive) | 111% (inactive) | 101% (inactive) | 9.38% (inactive) | 91.3% | 101% | -4.05% (inactive) | -3.81% (inactive)
16 | COC(=O)c1ccccc1NC(=O)c1noc2c1CCC2 | 93% | 83.5% (inactive) | 93% (inactive) | 86.7% (inactive) | 74.8% (inactive) | -4.56% (inactive) | 79.4% | 74.8% | -7.37% (inactive) | 2.55% (inactive)

Row | SMILES | viability [1] | Her2 level [2] | viability [3] | viability [4] | viability [5] | differential viability (reversal) ([6]; H69AR cells + 2 uM doxorubicin) | viability [6, 9] | viability [6, 10] | inhibition [7] | inhibition [8]
17 | Cc1nn(C)c(C)c1S(=O)(=O)N1CCCC(C(=O)N2CCN(c3ccc(Cl)cc3)CC2)C1 (stereo not given) | 102% | 70% (inactive) | 102% (inactive) | 87.7% (inactive) | 88.3% (inactive) | 19.3% (inactive) | 69% | 88.3% | -2.43% (inactive) | 3.49% (inactive)
18 | COCCCNC(=O)C(Cc1ccccc1)NS(=O)(=O)c1ccc2c(c1)c(=O)n(C)c(=O)n2C (stereo not given) | 101% | 95.5% (inactive) | 101% (inactive) | 96.8% (inactive) | 89.2% (inactive) | 3.26% (inactive) | 85.9% | 89.2% | -2.63% (inactive) | -3.97% (inactive)
19 | c1ccc(SCc2nc3ccccc3[nH]2)nc1 | 99.5% | 107% (inactive) | 99.5% (inactive) | 103% (inactive) | 90.6% (inactive) | -6.88% (inactive) | 97.5% | 90.6% | -5.87% (inactive) | 22.3% (inactive)
20 | C#CC(CO)N(CCN(Cc1ccccc1)C(C#C)CO)Cc1ccccc1 (stereo not given) | 107% | 85% (inactive) | 107% (inactive) | 79.4% (inactive) | 90.3% (inactive) | 9.04% (inactive) | 81.3% | 90.3% | -7.16% (inactive) | 1.5% (inactive)
21 | Cc1csc2nc(CSc3ccc(Cl)cc3)cn12 | 97.5% | 78% (inactive) | 97.5% (inactive) | 80.9% (inactive) | 88.2% (inactive) | 15.9% (inactive) | 72.3% | 88.2% | -5.87% (inactive) | 3.77% (inactive)
22 | O=C(O)c1cc(-c2ccccc2Cl)n[nH]1 | 92% | 93.5% (inactive) | 92% (inactive) | 95.6% (inactive) | 81% (inactive) | 1.79% (inactive) | 79.2% | 81% | -2.34% (inactive) | 2.38% (inactive)
23 | O=C(c1ccc(S(=O)(=O)N2CCOCC2)cc1)N(c1ccc(F)cc1)C1C=CS(=O)(=O)C1 (stereo not given) | 97.5% | 109% (inactive) | 97.5% (inactive) | 75.1% (inactive) | 97% (inactive) | 4.64% (inactive) | 92.4% | 97% | -1.92% (inactive) | -9% (inactive)
24 | O=C(Nc1cccc(F)c1)c1ccc2c(c1)OCO2 | 97.5% | 106% (inactive) | 97.5% (inactive) | 103% (inactive) | 97.1% (inactive) | 13.4% (inactive) | 83.7% | 97.1% | -2.63% (inactive) | -3.44% (inactive)
25 | Cc1cccc(OCCCC(=O)O)c1 | 101% | 102% (inactive) | 101% (inactive) | 93.5% (inactive) | 89.4% (inactive) | -4.09% (inactive) | 93.5% | 89.4% | -4.73% (inactive) | -6.83% (inactive)
26 | C[C@H](NC(=O)NCc1cccs1)C(=O)O | 104% | 98.5% (inactive) | 104% (inactive) | 111% (inactive) | 93.6% (inactive) | 0.105% (inactive) | 93.5% | 93.6% | -3.87% (inactive) | -4.43% (inactive)
27 | c1cncc(-c2nnc3n2N=C(c2cccs2)CS3)c1 | 90.5% | 73.5% (inactive) | 90.5% (inactive) | 78.2% (inactive) | 92.5% (inactive) | 4.06% (inactive) | 88.5% | 92.5% | -4.34% (inactive) | -0.83% (inactive)
28 | CC1CCc2c(sc(N)c2C(N)=O)C1 (stereo not given) | 95.5% | 81% (inactive) | 95.5% (inactive) | 86.7% (inactive) | 91.5% (inactive) | 6.62% (inactive) | 84.9% | 91.5% | -0.26% (inactive) | 4.5% (inactive)
29 | CC/C(O)=C(/C#N)c1nnc2n1CCCCC2 | 100% | 84% (inactive) | 100% (inactive) | 101% (inactive) | 97.4% (inactive) | 10.8% (inactive) | 86.5% | 97.4% | -4.68% (inactive) | -5.71% (inactive)
30 | CCCNS(=O)(=O)c1ccc(C(=O)NCC2CCCO2)cc1 (stereo not given) | 96.5% | 74.5% (inactive) | 96.5% (inactive) | 106% (inactive) | 95.1% (inactive) | -1.32% (inactive) | 96.4% | 95.1% | -3.56% (inactive) | 0.16% (inactive)
31 | c1ccc(-c2nn3c(Cn4nnc5ccccc54)nnc3s2)nc1 | 102% | 114% (inactive) | 102% (inactive) | 75.6% (inactive) | 101% (inactive) | 9.54% (inactive) | 91.5% | 101% | -2.89% (inactive) | -2.67% (inactive)
32 | O=C1OC2(c3ccccc3)C3CCCC2C13 | 100% | 120% (inactive) | 100% (inactive) | 97.3% (inactive) | 100% (inactive) | 7.76% (inactive) | 92.4% | 100% | -6.44% (inactive) | 5.87% (inactive)
